Each block holds one compound with its values, some of them ahead of it.
Assays:
[1] = target: ATP-binding cassette sub-family C member 2 (Homo sapiens, UniProt Q92887); test: Inhibition of human MRP2 expressed in MDCK2 cells assessed as reduction of [3H]E217betaG substrate transport at 25 uM by liquid scintillation counting; type: ADME, cell-based; details: mdck-ii
Procedure, shortened: (§1)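 Membrane vesicles made from MDCKII cells expressing BCRP or MRP2, and from parental cells (1 μg/μL protein). Run in Tris-sucrose buffer, pH 7.4, with 10 mM MgCl2, creatine phosphokinase and ATP, or AMP as control. Substrates: 0.035 μM [3H]E-sul for BCRP, 2 min; 0.033 μM [3H]E217βG for MRP2, 5 min; both at 37 °C. Stopped ice-cold, filtered, and counted by scintillation.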

[2] = target: T1, Broad substrate specificity ATP-binding cassette transporter ABCG2 (Homo sapiens, UniProt Q9UNQ0); test: Inhibition of human BCRP expressed in MDCK2 cells assessed as reduction of [3H]E-sul substrate transport at 50 uM by liquid scintillation counting; type: ADME, cell-based; details: mdck-ii; procedure, shortened: as §1
T1 sequence (Q9UNQ0 whole entry): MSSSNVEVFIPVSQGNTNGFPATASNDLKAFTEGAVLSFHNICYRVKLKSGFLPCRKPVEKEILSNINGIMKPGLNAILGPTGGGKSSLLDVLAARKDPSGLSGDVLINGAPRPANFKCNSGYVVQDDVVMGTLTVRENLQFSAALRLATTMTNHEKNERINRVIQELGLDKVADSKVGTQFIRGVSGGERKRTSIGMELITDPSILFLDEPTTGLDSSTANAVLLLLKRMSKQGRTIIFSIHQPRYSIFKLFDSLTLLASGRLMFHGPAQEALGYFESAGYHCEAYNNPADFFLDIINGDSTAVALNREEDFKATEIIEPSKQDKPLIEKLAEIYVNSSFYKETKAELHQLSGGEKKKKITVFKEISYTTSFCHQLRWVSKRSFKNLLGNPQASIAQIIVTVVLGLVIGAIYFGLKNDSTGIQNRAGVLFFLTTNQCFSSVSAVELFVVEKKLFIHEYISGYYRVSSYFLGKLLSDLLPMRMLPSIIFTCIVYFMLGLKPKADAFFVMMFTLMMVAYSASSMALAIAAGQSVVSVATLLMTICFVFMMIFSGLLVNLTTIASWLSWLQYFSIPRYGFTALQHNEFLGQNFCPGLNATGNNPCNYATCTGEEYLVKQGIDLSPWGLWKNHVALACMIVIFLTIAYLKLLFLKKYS

[3] = target: T2, Solute carrier family 22 member 11 (Homo sapiens, UniProt Q9NSA0); test: Inhibition of OAT4 (unknown origin) expressed in HEK293 cells assessed as reduction of [3H]E-sul substrate uptake at 500 uM by liquid scintillation counting; type: ADME, cell-based; details: hek293, 500 µM
T2 sequence (Q9NSA0 whole entry): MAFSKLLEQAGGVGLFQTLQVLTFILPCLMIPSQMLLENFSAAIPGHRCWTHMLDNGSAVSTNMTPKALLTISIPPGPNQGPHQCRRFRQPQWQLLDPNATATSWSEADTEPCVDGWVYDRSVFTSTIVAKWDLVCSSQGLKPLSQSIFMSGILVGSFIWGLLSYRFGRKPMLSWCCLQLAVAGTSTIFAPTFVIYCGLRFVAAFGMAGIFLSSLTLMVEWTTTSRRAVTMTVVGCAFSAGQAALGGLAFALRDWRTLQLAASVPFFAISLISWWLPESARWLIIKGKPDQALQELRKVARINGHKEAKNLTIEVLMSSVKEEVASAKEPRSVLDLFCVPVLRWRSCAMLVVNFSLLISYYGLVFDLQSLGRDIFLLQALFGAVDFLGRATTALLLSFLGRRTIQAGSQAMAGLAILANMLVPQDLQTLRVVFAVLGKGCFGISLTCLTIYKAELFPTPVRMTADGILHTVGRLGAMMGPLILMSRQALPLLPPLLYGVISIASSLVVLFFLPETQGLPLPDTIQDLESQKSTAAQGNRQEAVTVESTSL
Procedure, shortened: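 HEK293 cells transfected with OAT4, incubated with 0.1 μM [3H]E-sul and probenecid 500 µM as the inhibitor. Uptake counted by scintillation, normalised to protein, with vector uptake subtracted.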

[4] = target: T3, Organic anion transporter 3 (Homo sapiens, UniProt Q8TCC7); test: Inhibition of OAT3 (unknown origin) expressed in HEK293 cells assessed as reduction of [3H]E-sul substrate uptake at 100 uM by liquid scintillation counting; type: ADME, cell-based; details: hek293, 100 µM
T3 sequence (Q8TCC7 whole entry): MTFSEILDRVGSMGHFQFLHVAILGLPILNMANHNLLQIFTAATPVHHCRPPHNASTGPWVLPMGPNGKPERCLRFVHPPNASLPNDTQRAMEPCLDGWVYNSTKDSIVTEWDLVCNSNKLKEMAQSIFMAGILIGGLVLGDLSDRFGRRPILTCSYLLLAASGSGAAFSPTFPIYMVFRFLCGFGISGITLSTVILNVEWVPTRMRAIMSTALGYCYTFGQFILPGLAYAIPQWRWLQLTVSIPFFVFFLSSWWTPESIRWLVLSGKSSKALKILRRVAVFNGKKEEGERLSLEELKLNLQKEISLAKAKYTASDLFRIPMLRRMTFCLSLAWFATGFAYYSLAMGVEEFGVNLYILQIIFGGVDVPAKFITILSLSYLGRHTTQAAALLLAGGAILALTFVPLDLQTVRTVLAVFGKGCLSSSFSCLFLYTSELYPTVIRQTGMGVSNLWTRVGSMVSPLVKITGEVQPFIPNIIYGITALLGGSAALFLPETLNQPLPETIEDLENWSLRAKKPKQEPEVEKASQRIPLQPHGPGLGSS
Procedure, shortened: (§2)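 HEK293 cells transiently transfected with OAT, OATP or OCT plasmid (FuGENE6; 24 h, then 24 h more with sodium butyrate), or stable OCTN1/OCTN2 lines; vector-transfected cells as control. Washed, preincubated 15–60 min at 37 °C in modified Krebs-Henseleit/25 mM HEPES buffer. Uptake of radiolabelled substrate, 100 µM inhibitor. Cells lysed in NaOH and counted by scintillation; counts normalised to medium radioactivity and Lowry protein; vector uptake subtracted.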

OCTN1 (SLC22A4) = target: T4, OCTN1 (SLC22A4) (Homo sapiens, UniProt Q9H015); test: Inhibition of OCTN1 (unknown origin) expressed in HEK293 cells assessed as reduction of [3H]ergothioneine substrate uptake at 1500 uM by liquid scintillation counting; type: cell-based; details: HEK293 cells expressing OCTN1, probe [3H]ergothioneine
T4 sequence (Q9H015 whole entry): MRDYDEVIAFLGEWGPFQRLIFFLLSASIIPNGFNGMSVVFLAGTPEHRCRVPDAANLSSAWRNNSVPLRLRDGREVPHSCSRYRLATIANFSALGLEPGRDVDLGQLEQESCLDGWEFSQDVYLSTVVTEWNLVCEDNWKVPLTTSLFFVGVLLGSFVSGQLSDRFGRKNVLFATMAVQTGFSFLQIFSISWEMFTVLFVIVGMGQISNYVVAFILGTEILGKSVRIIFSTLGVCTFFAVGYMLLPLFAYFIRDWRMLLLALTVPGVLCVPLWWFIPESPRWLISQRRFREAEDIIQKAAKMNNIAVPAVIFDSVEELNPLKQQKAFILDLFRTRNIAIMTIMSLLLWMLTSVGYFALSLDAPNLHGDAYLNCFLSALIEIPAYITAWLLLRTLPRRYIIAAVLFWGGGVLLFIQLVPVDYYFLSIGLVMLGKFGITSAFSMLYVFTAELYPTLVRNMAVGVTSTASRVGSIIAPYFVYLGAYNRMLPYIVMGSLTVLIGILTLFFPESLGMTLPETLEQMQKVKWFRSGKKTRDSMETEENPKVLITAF
Procedure, shortened: (§3)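 HEK293 cells stably expressing OCTN1 or OCTN2, cultured two days before the assay. Quinidine 1500 µM tested against [3H]ergothioneine (1 μM, OCTN1) or [3H]carnitine (0.1 μM, OCTN2). Vector-cell uptake subtracted.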

OCTN2 = target: T5, OCTN2 (Homo sapiens, UniProt O76082); test: Inhibition of OCTN2 (unknown origin) expressed in HEK293 cells assessed as reduction of [3H]carnitine substrate uptake at 1500 uM by liquid scintillation counting; type: cell-based; details: HEK293 cells expressing OCTN2, probe [3H]carnitine; procedure, shortened: as §3
T5 sequence (O76082 whole entry): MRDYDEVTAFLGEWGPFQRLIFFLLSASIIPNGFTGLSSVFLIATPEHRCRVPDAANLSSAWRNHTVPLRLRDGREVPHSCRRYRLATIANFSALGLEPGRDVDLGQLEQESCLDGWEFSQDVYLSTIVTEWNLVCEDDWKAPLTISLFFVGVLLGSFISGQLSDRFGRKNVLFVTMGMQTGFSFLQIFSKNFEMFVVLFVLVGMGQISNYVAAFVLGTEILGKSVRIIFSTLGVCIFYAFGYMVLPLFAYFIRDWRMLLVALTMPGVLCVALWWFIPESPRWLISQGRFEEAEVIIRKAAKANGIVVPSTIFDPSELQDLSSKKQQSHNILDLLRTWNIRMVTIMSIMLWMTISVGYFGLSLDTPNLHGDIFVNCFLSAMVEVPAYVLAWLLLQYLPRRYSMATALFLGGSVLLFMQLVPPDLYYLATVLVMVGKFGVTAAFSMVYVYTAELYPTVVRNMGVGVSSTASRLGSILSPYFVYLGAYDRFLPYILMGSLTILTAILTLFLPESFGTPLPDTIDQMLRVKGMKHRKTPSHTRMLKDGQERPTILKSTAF

[5] = target: T6, Solute carrier organic anion transporter family member 1B1 (Homo sapiens, UniProt Q9Y6L6); test: Inhibition of OATP1B1 (unknown origin) expressed in HEK293 cells assessed as reduction of [3H]E217betaG substrate uptake at 100 uM by liquid scintillation counting; type: ADME, cell-based; details: hek293, 100 µM; procedure, shortened: as §2
T6 sequence (Q9Y6L6 whole entry): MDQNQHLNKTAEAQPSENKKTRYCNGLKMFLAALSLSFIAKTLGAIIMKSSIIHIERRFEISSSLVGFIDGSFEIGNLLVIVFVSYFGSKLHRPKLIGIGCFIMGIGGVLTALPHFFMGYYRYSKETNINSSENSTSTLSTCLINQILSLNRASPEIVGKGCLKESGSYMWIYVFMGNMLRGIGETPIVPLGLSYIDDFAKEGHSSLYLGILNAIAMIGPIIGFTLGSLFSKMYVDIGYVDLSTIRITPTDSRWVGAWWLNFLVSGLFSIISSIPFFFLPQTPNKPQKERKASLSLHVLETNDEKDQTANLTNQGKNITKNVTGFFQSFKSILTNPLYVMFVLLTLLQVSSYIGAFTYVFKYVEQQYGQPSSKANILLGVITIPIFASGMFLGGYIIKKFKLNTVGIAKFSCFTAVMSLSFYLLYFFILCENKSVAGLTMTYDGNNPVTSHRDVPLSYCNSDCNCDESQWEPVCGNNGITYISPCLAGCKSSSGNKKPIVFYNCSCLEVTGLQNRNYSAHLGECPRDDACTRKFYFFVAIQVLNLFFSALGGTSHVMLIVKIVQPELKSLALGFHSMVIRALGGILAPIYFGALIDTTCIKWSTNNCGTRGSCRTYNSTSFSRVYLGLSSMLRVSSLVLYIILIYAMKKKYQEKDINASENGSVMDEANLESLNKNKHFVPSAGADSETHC

[6] = target: T7, Solute carrier organic anion transporter family member 1B3 (Homo sapiens, UniProt Q9NPD5); test: Inhibition of OATP1B3 (unknown origin) expressed in HEK293 cells assessed as reduction of [3H]CCK8 substrate uptake at 100 uM by liquid scintillation counting; type: ADME, cell-based; details: hek293, 100 µM; procedure, shortened: as §2
T7 sequence (Q9NPD5 whole entry): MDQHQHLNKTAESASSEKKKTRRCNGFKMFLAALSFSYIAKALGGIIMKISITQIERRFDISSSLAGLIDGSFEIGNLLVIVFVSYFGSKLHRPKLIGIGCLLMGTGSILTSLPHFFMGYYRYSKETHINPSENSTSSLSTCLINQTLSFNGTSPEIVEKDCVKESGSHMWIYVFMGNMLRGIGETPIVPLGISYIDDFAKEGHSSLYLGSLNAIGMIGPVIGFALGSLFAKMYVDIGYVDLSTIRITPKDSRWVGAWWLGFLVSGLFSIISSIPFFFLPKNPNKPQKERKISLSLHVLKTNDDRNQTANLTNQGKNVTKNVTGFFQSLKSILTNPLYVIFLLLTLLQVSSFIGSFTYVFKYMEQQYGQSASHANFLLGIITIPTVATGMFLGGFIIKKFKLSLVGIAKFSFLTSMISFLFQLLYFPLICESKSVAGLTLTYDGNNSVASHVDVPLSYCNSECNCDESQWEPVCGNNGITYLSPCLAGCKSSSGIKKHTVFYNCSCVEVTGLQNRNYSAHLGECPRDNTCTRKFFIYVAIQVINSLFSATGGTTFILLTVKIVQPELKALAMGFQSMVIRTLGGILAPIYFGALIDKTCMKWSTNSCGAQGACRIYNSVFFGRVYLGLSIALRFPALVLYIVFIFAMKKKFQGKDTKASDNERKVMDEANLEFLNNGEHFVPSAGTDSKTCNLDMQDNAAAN

ATP-binding cassette sub-family C member 2, sequence (Q92887 whole entry): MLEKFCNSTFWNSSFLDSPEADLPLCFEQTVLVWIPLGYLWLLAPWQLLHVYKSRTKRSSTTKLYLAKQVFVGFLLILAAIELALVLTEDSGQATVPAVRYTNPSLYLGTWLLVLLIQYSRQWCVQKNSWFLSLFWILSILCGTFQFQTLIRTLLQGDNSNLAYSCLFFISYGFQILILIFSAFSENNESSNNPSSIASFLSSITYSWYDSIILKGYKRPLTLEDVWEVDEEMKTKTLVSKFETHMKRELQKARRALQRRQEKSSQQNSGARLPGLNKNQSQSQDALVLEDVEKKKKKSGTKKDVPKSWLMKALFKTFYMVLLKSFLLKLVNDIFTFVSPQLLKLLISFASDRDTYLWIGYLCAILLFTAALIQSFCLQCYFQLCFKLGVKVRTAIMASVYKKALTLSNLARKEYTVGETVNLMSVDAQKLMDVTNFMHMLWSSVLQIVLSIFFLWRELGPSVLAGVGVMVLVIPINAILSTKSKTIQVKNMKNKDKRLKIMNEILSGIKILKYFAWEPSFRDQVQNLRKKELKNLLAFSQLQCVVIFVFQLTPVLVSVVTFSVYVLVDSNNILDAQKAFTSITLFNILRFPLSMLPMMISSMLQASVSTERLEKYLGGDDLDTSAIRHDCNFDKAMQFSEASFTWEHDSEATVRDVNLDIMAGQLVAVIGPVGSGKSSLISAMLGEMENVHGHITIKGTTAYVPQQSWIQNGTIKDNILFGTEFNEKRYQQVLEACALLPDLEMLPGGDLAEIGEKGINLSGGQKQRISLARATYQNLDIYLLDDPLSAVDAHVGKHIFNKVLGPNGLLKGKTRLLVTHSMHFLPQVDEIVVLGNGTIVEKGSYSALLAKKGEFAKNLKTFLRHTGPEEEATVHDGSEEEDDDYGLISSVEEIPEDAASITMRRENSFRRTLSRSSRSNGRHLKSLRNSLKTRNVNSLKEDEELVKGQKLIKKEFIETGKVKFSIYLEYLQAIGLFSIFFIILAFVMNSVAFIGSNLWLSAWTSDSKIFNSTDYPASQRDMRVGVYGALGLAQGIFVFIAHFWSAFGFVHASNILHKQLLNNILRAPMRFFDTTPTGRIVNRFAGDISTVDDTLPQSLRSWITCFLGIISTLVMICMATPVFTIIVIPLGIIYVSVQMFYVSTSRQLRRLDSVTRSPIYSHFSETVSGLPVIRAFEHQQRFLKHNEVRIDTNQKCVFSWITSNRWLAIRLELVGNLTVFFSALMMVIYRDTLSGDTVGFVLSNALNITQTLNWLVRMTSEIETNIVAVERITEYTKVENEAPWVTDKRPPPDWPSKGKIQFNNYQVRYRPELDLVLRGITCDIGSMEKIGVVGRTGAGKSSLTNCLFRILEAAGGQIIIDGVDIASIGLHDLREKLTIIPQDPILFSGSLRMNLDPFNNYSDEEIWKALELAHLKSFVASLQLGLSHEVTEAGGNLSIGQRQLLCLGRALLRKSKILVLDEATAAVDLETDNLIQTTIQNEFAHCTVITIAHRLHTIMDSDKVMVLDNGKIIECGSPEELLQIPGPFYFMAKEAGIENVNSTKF

SMILES: CN(C)C(=O)CCSC(SCCC(=O)O)c1cccc(/C=C/c2ccc3ccc(Cl)cc3n2)c1 (stereo not drawn) [MK-571]
inhibition (INH) [1]: Active

SMILES: COc1cc2nc(N3CCN(C(=O)c4ccco4)CC3)nc(N)c2cc1OC [PRAZOSIN]
inhibition (INH) [2]: Active

SMILES: CCCN(CCC)S(=O)(=O)c1ccc(C(=O)O)cc1 [PROBENECID]
inhibition (INH) [3]: 81.4%
inhibition (INH) [4]: 88.5%

Continued, values first:

inhibition at 1500 µM (OCTN1 (SLC22A4)): 83.9%
inhibition at 1500 µM (OCTN2): 89.9%
SMILES: C=C[C@H]1C[N@@]2CC[C@H]1C[C@@H]2[C@@H](O)c1ccnc2ccc(OC)cc12 [QUINIDINE]

inhibition (INH) [5]: 98.4%
inhibition (INH) [6]: 97.4%
SMILES: CO[C@H]1/C=C/O[C@@]2(C)Oc3c(C)c(O)c4c(O)c(c(/C=N/N5CCN(C)CC5)c(O)c4c3C2=O)NC(=O)/C(C)=C\C=C\[C@H](C)[C@H](O)[C@@H](C)[C@@H](O)[C@@H](C)[C@H](OC(C)=O)[C@@H]1C [RIFAMPIN]
